ChEMBL document CHEMBL4251624, “Synthesis of podophyllotoxin linked β-carboline congeners as potential anticancer agents and DNA topoisomerase II inhibitors” (Eur J Med Chem, 2018)
Calls of active or inactive are those of the source. No cut-off for these calls is given here.

Experiments:
A549 = experiment: Cytotoxicity against human A549 cells after 48 hrs by MTT assay; format: functional, cell-based; settings: A549, 48 h
Outline: (§1)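 MTT assay. Cells seeded at 1×10^4 per well in DMEM or MEM with 10% FBS and grown 24 h at 37 °C under CO2. Compounds added for 48 h, then MTT (5 mg/mL stock) for 4 h. Formazan dissolved in DMSO and read at 570 nm. IC50 is the average of three independent experiments.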

DU-145 [1] = experiment: Cytotoxicity against human DU145 cells after 48 hrs by MTT assay; format: functional, cell-based; settings: DU-145, 48 h; outline: as §1
MDA-MB-231 = experiment: Cytotoxicity against human MDA-MB-231 cells after 48 hrs by MTT assay; format: functional, cell-based; settings: MDA-MB-231, 48 h; outline: as §1
HT-29 = experiment: Cytotoxicity against human HT-29 cells after 48 hrs by MTT assay; format: functional, cell-based; settings: HT-29, 48 h; outline: as §1
HeLa = experiment: Cytotoxicity against human HeLa cells after 48 hrs by MTT assay; format: functional, cell-based; outline: as §1
HEK293 = experiment: Cytotoxicity against HEK293 cells after 48 hrs by MTT assay; format: cell-based; settings: Homo sapiens, HEK293, 48 h; outline: as §1
DU-145 [2] = experiment: Cell cycle arrest in human DU145 cells assessed as accumulation at sub-G1 phase at 1 uM after 48 hrs by propidium iodide staining based flow cytometry (reference value: 1.49%); format: functional
DU-145 [3] = experiment: Cell cycle arrest in human DU145 cells assessed as accumulation at G0/G1 phase at 1 uM after 48 hrs by propidium iodide staining based flow cytometry (reference value: 51.28%); format: functional
DU-145 [4] = experiment: Cell cycle arrest in human DU145 cells assessed as accumulation at S-phase at 1 uM after 48 hrs by propidium iodide staining based flow cytometry (reference value: 24.99%); format: functional
DU-145 [5] = experiment: Cell cycle arrest in human DU145 cells assessed as accumulation at G2/Mphase at 1 uM after 48 hrs by propidium iodide staining based flow cytometry (reference value: 21.71%); format: functional
Homo sapiens = species: Homo sapiens; experiment: Inhibition of topoisomerase-2 (unknown origin) assessed as reduction in ATP-dependent decatenation of kinetoplast DNA at 10 uM after 30 mins by ethidium bromide staining based UV trans-illumination assay
Outline: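 kDNA decatenation, 20 μl reactions: 120 mM KCl, 50 mM Tris-HCl pH 8, 10 mM MgCl2, 0.5 mM DTT, 0.5 mM ATP, BSA, 200–300 ng kDNA, topo II 5 units. Incubated 37 °C for 30 min, stopped with SDS/proteinase K for 10 min at 37 °C. Products run on 1% agarose at 100 V and visualized by ethidium bromide under UV.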

DU-145 [6] = experiment: Induction of DNA damage in human DU145 cells at 10 uM after 24 hrs using propidium iodide stain by electrophoresis based fluorescence microscopic method; format: functional, cell-based
Outline: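 DU-145 cells treated at 10 μM for 24 h; about 25,000 cells embedded in agarose on slides. Electrophoresis 20 min at 40 V in 0.5% TBE pH 8. Propidium iodide stain 30 min; fluorescence imaging at 20x.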

Calf thymus DNA [7] = experiment: Binding affinity to calf thymus DNA assessed as hyperchromic effect […] by UV-Visible spectroscopic method; format: nucleic-acid assay; settings: Bos taurus
Outline: (§2)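 UV-visible absorption titration at 25 °C in […] cuvettes. Compound held at 25.0 μM (1 ml, 1 cm path), titrated with 5 μl additions of 25.0 μM CT-DNA in 100 mM Tris-HCl pH 7.0 until absorbance saturated. Spectra recorded 200–400 nm, using freshly prepared stocks.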

Calf thymus DNA [8] = experiment: Binding affinity to calf thymus DNA by UV-Visible spectroscopic method; format: nucleic-acid assay; settings: Bos taurus; outline: as §2
Calf thymus DNA [9] = experiment: Binding affinity to calf thymus DNA assessed as hypochromic effect at 10 uM by fluorescence spectroscopic method; format: nucleic-acid assay; settings: Bos taurus
Outline: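 Fluorescence titration at 25 °C in an acid-washed 1 cm quartz cuvette. Compound held constant at 10 μM and titrated with CT-DNA in equal steps (multiples of 0.5 μM), with a spectrum after each addition. Excitation 230 nm, emission recorded up to 600 nm.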

Calf thymus DNA [10] = experiment: Binding affinity to calf thymus DNA assessed as hypochromicity of positive CD band at 10 to 20 uM by CD spectroscopic method relative to control; format: nucleic-acid assay; settings: Bos taurus
Outline: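 CD spectra of 10 μM CT-DNA in 100 mM Tris-HCl pH 7.0, alone and with 10.0 or 20 μM compound (1:1 and 1:2 DNA:complex). Recorded 200–350 nm in a 1 mm path cuvette and averaged over 3 scans.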

COc1cc([C@@H]2c3cc4c(cc3[C@@H](NC(=O)c3cc5c([nH]c6ccccc65)c(-c5ccc(C)cc5)n3)[C@H]3COC(=O)[C@H]23)OCO4)cc(OC)c1OC
IC50 (A549): 16.8 µM
IC50 (DU-145 [1]): 8.74 µM
IC50 (MDA-MB-231): 16.4 µM
IC50 (HT-29): 20 µM
IC50 (HeLa): 9.77 µM
IC50 (HEK293): 59.4 µM

COc1cc([C@@H]2c3cc4c(cc3[C@@H](NC(=O)c3cc5c([nH]c6ccccc65)c(-c5ccc(C(F)(F)F)cc5)n3)[C@H]3COC(=O)[C@H]23)OCO4)cc(OC)c1OC
IC50 (A549): 34.1 µM
IC50 (DU-145 [1]): 24.8 µM
IC50 (MDA-MB-231): 75.9 µM
IC50 (HT-29): 46.5 µM
IC50 (HeLa): 32.1 µM
IC50 (HEK293): 63 µM

COc1cc([C@@H]2c3cc4c(cc3[C@@H](NC(=O)c3cc5c([nH]c6ccccc65)c(-c5cccc(Oc6ccccc6)c5)n3)[C@H]3COC(=O)[C@H]23)OCO4)cc(OC)c1OC
IC50 (A549): 5.19 µM
IC50 (DU-145 [1]): 3.17 µM
IC50 (MDA-MB-231): 7.52 µM
IC50 (HT-29): 10.3 µM
IC50 (HeLa): 11.2 µM
IC50 (HEK293): 102 µM

COc1cc([C@@H]2c3cc4c(cc3[C@@H](NC(=O)c3cc5c([nH]c6ccccc65)c(-c5ccccc5)n3)[C@H]3COC(=O)[C@H]23)OCO4)cc(OC)c1OC
IC50 (A549): 2 µM
IC50 (DU-145 [1]): 1.68 µM
IC50 (MDA-MB-231): 2.6 µM
IC50 (HT-29): 6.87 µM
IC50 (HeLa): 5.26 µM
IC50 (HEK293): 75 µM

COc1cc([C@@H]2c3cc4c(cc3[C@@H](NC(=O)c3cc5c([nH]c6ccccc65)c(-c5cccc(Cl)c5)n3)[C@H]3COC(=O)[C@H]23)OCO4)cc(OC)c1OC
IC50 (A549): 3.16 µM
IC50 (DU-145 [1]): 2.41 µM
IC50 (MDA-MB-231): 3.29 µM
IC50 (HT-29): 5.26 µM
IC50 (HeLa): 6.09 µM
IC50 (HEK293): 131 µM

COc1cc([C@@H]2c3cc4c(cc3[C@H](O)[C@H]3COC(=O)[C@H]23)OCO4)cc(OC)c1OC [PODOFILOX]
IC50 (DU-145 [1]): 3.11 µM
IC50 (MDA-MB-231): 9.76 µM
IC50 (HT-29): 2.99 µM
IC50 (HeLa): 3.04 µM

COc1cc([C@@H]2c3cc4c(cc3[C@@H](NC(=O)c3cc5c([nH]c6ccccc65)c(-c5ccc(F)c(F)c5)n3)[C@H]3COC(=O)[C@H]23)OCO4)cc(OC)c1OC
IC50 (A549): 2.24 µM
IC50 (DU-145 [1]): 1.14 µM
IC50 (MDA-MB-231): 2.9 µM
IC50 (HT-29): 3.53 µM
IC50 (HeLa): 3.72 µM
IC50 (HEK293): 106 µM
Activity (DU-145 [2]): 10.9%
Activity (DU-145 [3]): 18.41%
Activity (DU-145 [4]): 39.65%
Activity (DU-145 [5]): 28.08%
inhibition (Homo sapiens): Active
Activity (DU-145 [6]): Active
Activity (Calf thymus DNA [7]): Active
Kb (Calf thymus DNA [8]): 1 ×10⁴ /M
Activity (Calf thymus DNA [9]): Active
Activity (Calf thymus DNA [10]): Active

COc1ccc(-c2nc(C(=O)N[C@@H]3c4cc5c(cc4[C@@H](c4cc(OC)c(OC)c(OC)c4)[C@H]4C(=O)OC[C@@H]43)OCO5)cc3c2[nH]c2ccccc23)cc1
IC50 (A549): 29.4 µM
IC50 (DU-145 [1]): 16.8 µM
IC50 (MDA-MB-231): 34 µM
IC50 (HT-29): 35.6 µM
IC50 (HeLa): 21.9 µM
IC50 (HEK293): 65 µM

COc1cc(-c2nc(C(=O)N[C@@H]3c4cc5c(cc4[C@@H](c4cc(OC)c(OC)c(OC)c4)[C@H]4C(=O)OC[C@@H]43)OCO5)cc3c2[nH]c2ccccc23)cc(OC)c1OC
IC50 (A549): 104 µM
IC50 (DU-145 [1]): 40.3 µM
IC50 (MDA-MB-231): 58.8 µM
IC50 (HT-29): 86.5 µM
IC50 (HeLa): 72.9 µM
IC50 (HEK293): 168 µM

COc1cc([C@@H]2c3cc4c(cc3[C@@H](NC(=O)c3cc5c([nH]c6ccccc65)c(-c5ccc(Cl)cc5)n3)[C@H]3COC(=O)[C@H]23)OCO4)cc(OC)c1OC
IC50 (A549): 3.98 µM
IC50 (DU-145 [1]): 2.65 µM
IC50 (MDA-MB-231): 3.87 µM
IC50 (HT-29): 5.77 µM
IC50 (HeLa): 6.61 µM
IC50 (HEK293): 58.9 µM

COc1ccccc1-c1nc(C(=O)N[C@@H]2c3cc4c(cc3[C@@H](c3cc(OC)c(OC)c(OC)c3)[C@H]3C(=O)OC[C@@H]32)OCO4)cc2c1[nH]c1ccccc12
IC50 (A549): 1.94 µM
IC50 (DU-145 [1]): 1.41 µM
IC50 (MDA-MB-231): 2.69 µM
IC50 (HT-29): 4.3 µM
IC50 (HeLa): 4.12 µM
IC50 (HEK293): 107 µM

COc1cc([C@@H]2c3cc4c(cc3[C@@H](NC(=O)c3cc5c([nH]c6ccccc65)c(-c5ccc(F)cc5)n3)[C@H]3COC(=O)[C@H]23)OCO4)cc(OC)c1OC
IC50 (A549): 10.2 µM
IC50 (DU-145 [1]): 5.07 µM
IC50 (MDA-MB-231): 10.7 µM
IC50 (HT-29): 11.5 µM
IC50 (HeLa): 15.5 µM
IC50 (HEK293): 109 µM

COc1cc([C@@H]2c3cc4c(cc3[C@@H](NC(=O)c3cc5c([nH]c6ccccc65)c(-c5ccc6c(c5)OCO6)n3)[C@H]3COC(=O)[C@H]23)OCO4)cc(OC)c1OC
IC50 (A549): 21.8 µM
IC50 (DU-145 [1]): 14.5 µM
IC50 (MDA-MB-231): 34.3 µM
IC50 (HT-29): 30.6 µM
IC50 (HeLa): 15.3 µM
IC50 (HEK293): 70.6 µM

COc1cccc2c1C(=O)c1c(O)c3c(c(O)c1C2=O)C[C@@](O)(C(=O)CO)C[C@@H]3O[C@H]1C[C@H](N)[C@H](O)[C@H](C)O1 [DOXORUBICIN]
IC50 (A549): 1.68 µM
IC50 (DU-145 [1]): 1.86 µM
IC50 (MDA-MB-231): 1.32 µM
IC50 (HT-29): 1.41 µM

COc1cc([C@@H]2c3cc4c(cc3[C@@H](NC(=O)c3cc5c([nH]c6ccccc65)c(-c5cccnc5)n3)[C@H]3COC(=O)[C@H]23)OCO4)cc(OC)c1OC
IC50 (A549): 2.55 µM
IC50 (DU-145 [1]): 1.98 µM
IC50 (MDA-MB-231): 3.05 µM
IC50 (HT-29): 6.36 µM
IC50 (HeLa): 4.72 µM
IC50 (HEK293): 84.3 µM

COc1cc([C@@H]2c3cc4c(cc3[C@@H](NC(=O)c3cc5c([nH]c6ccccc65)c(-c5cccc6ccccc56)n3)[C@H]3COC(=O)[C@H]23)OCO4)cc(OC)c1OC
IC50 (A549): 56.9 µM
IC50 (DU-145 [1]): 22 µM
IC50 (MDA-MB-231): 27.9 µM
IC50 (HT-29): 23 µM
IC50 (HeLa): 33 µM
IC50 (HEK293): 77.3 µM

COc1cc([C@@H]2c3cc4c(cc3[C@@H](NC(=O)c3cc5c([nH]c6ccccc65)c(-c5cccc(F)c5)n3)[C@H]3COC(=O)[C@H]23)OCO4)cc(OC)c1OC
IC50 (A549): 36.4 µM
IC50 (DU-145 [1]): 48.4 µM
IC50 (MDA-MB-231): 80.4 µM
IC50 (HT-29): 55.7 µM
IC50 (HeLa): 26.5 µM
IC50 (HEK293): 104 µM

COc1ccc(-c2nc(C(=O)N[C@@H]3c4cc5c(cc4[C@@H](c4cc(OC)c(OC)c(OC)c4)[C@H]4C(=O)OC[C@@H]43)OCO5)cc3c2[nH]c2ccccc23)cc1OC
IC50 (A549): 12.7 µM
IC50 (DU-145 [1]): 9.16 µM
IC50 (MDA-MB-231): 15.5 µM
IC50 (HT-29): 14.3 µM
IC50 (HeLa): 13.4 µM
IC50 (HEK293): 89.8 µM
